56 compounds from ChEMBL document CHEMBL3272242, “Sulfamylurea hypoglycemic agents. 6. High-potency derivatives” (J Med Chem, 1976) can be followed below.

Common to all, as to format: functional
Common to all, as to set-up: scale not given: the % may be the effect or the level left
Settings in all cases: route intraperitoneal

The subject of experiment [1] is Rattus norvegicus. In words: Hypoglycemic activity in 18 to 24 hrs-fasted rat assessed as reduction in blood glucose at 15 mg/kg, ip measured after 1 hr relative to saline-treated control. In outline: (§1)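 Unanesthetized male Charles River rats (200–250 g), fasted 18–24 h, in groups of five or six. Single ip dose. Tail-vein blood drawn before dosing and 1 h after. Glucose measured by ferricyanide reduction micromethod on an autoanalyzer. Value is the percent fall in blood glucose at 1 h versus a saline-treated control group. Significance levels are p < 0.05, 0.01 and 0.001.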

In experiment [2] the test system is Rattus norvegicus. In words: Hypoglycemic activity in 18 to 24 hrs-fasted rat assessed as reduction in blood glucose at 1 mg/kg, ip measured after 1 hr relative to saline-treated control. In outline:
as §1

The test system of experiment [3] is Rattus norvegicus. In words: Hypoglycemic activity in 18 to 24 hrs-fasted rat assessed as reduction in blood glucose at 5 mg/kg, ip measured after 1 hr relative to saline-treated control. In outline:
as §1

Regarding `O.O=C(NC[C@@H]1C[C@@H]2C=C[C@@H]1C2)NS(=O)(=O)N1CCC(CCNC(=O)c2nc3ccccc3s2)CC1` (relative stereo), the Activity in experiment [1] was determined as 34%; in experiment [2], 14%; in experiment [3] it was 24%. On to `O=C(NC1CCCCC1)NS(=O)(=O)N1CCC(CCNC(=O)c2ccc3c(c2)OCO3)CC1`, for which the Activity in experiment [1] came out at 17%. With `O=C(NC[C@@H]1C[C@@H]2CC[C@@H]1O2)NS(=O)(=O)N1CCC(CCNC(=O)c2cccc3c2OCCO3)CC1` (relative stereo), the Activity worked out at 13% in experiment [1] and 15% in experiment [3].

As to `COc1ccc(NC(=O)NS(=O)(=O)N2CCC(CCNC(=O)c3cc(Cl)ccc3OC)CC2)cc1.O`, the Activity in experiment [3] is on record as 27%.

`COc1ncccc1C(=O)NCCC1CCN(S(=O)(=O)NC(=O)NCC2CCCO2)CC1` (stereo unspecified): the Activity in experiment [3] was 16%. Still for that read-out and setting: with `COc1ccc2nccc(C(=O)NCCC3CCN(S(=O)(=O)NC(=O)NC4CCCCC4)CC3)c2c1.O` the figure was 15%. On the same count and under the same terms, with `COc1ncccc1C(=O)NCCC1CCN(S(=O)(=O)NC(=O)NC[C@H]2C[C@@H]3CC[C@@H]2O3)CC1` (relative stereo) the figure was 14%; with `O=C(NC[C@@H]1C[C@@H]2C=C[C@@H]1C2)NS(=O)(=O)N1CCC(CCNC(=O)c2ccc3ccccc3n2)CC1` (relative stereo), 21%. Take `O=C(NC1CCCCC1)NS(=O)(=O)N1CCC(CCNC(=O)c2nsc3ccccc23)CC1`: the Activity in experiment [1] came out at 17%. Turning to `Cn1cccc(C(=O)NCCC2CCN(S(=O)(=O)NC(=O)NC[C@@H]3C[C@@H]4C=C[C@@H]3C4)CC2)c1=O` (relative stereo), the Activity was 40% in experiment [1] and 19% in experiment [2]. For `COc1ncccc1C(=O)NCCC1CCN(S(=O)(=O)NC(=O)NC[C@@H]2C[C@@H]3CC[C@@H]2C3)CC1` (relative stereo), the Activity in experiment [3] is 35%. On the same count and under the same terms, with `Cn1cc(C(=O)NCCC2CCN(S(=O)(=O)NC(=O)NC[C@@H]3C[C@@H]4CC[C@@H]3C4)CC2)c(=O)n(C)c1=O.O` (relative stereo) the figure was 22%.

For the compound `O=C(NC[C@@H]1C[C@@H]2C=C[C@@H]1C2)NS(=O)(=O)N1CCC(CCNC(=O)c2cnsc2)CC1` (relative stereo), the Activity in experiment [1] was 14%.

For the compound `COc1ccc(Cl)cc1C(=O)NCCC1CCN(S(=O)(=O)NC(=O)NC[C@H]2C[C@@H]3CC[C@@H]2O3)CC1.O` (relative stereo), in experiment [3], the Activity worked out at 27%. `CCCNC(=O)NS(=O)(=O)N1CCC(CCNC(=O)c2cccc3c2OCCO3)CC1`: the Activity in experiment [1] amounted to 25%. Take `CCCCn1cc(C(=O)NCCC2CCN(S(=O)(=O)NC(=O)NC[C@@H]3C[C@@H]4C=C[C@@H]3C4)CC2)c(=O)n(CCCC)c1=O` (relative stereo): the Activity in experiment [3] is 12%.

As to `COc1ccc(Cl)cc1C(=O)NCC1CCN(S(=O)(=O)NC(=O)NC2CCCCC2)CC1.O`, the Activity in experiment [3] is reported as 20%. Still for that read-out and setting: with `O=C(NC1CCCCC1)NS(=O)(=O)N1CCC(CCNC(=O)c2ccc3ccccc3n2)CC1` the figure was 11%. `O=C(NC1CCCCC1)NS(=O)(=O)N1CCC(CCNC(=O)c2csnn2)CC1`: the Activity in experiment [3] is 19%. In the case of `CC#N.O=C(NC[C@@H]1C[C@@H]2CC[C@@H]1O2)NS(=O)(=O)N1CCC(CCNC(=O)c2nc3ccccc3s2)CC1` (relative stereo), the Activity in experiment [1] turned out to be 30%. As for `COc1ccc(Cl)cc1C(=O)NCCC1CCN(S(=O)(=O)NC(=O)NC[C@@H]2C[C@@H]3C=C[C@@H]2C3)CC1` (relative stereo), the Activity came out at 27% in experiment [2] and 37% in experiment [3]. As to `O.O=C(NC1CCCCC1)NS(=O)(=O)N1CCC(CCNC(=O)c2ccnc3ccccc23)CC1`, the Activity in experiment [3] worked out at 16%. In the case of `O=C(NC1CCCCC1)NS(=O)(=O)N1CCC(CCNC(=O)c2cccc3c2OCCO3)CC1`, the Activity is on record as 42% in experiment [1] and 34% in experiment [3].

For the compound `O=C(NC[C@@H]1C[C@@H]2C=C[C@@H]1C2)NS(=O)(=O)N1CCC(CCNC(=O)C(F)(F)F)CC1` (relative stereo), the Activity in experiment [3] was 22%.

`CCCCCCNC(=O)NS(=O)(=O)N1CCC(CNC(=O)c2cc(Cl)ccc2OC)CC1`: in experiment [3], the Activity is recorded as 17%. As to `O=C(NC[C@@H]1C[C@@H]2C=C[C@@H]1C2)NS(=O)(=O)N1CCC(CCNC(=O)c2cscn2)CC1` (relative stereo), the Activity in experiment [1] came to 37%. `O.O=C(NC[C@@H]1C[C@@H]2C=C[C@@H]1C2)NS(=O)(=O)N1CCC(CCNC(=O)c2cccc3cccnc23)CC1` (relative stereo): the Activity in experiment [2] came out at 32%; in experiment [3] it was 34%. As to `COc1ncccc1C(=O)NCCC1CCN(S(=O)(=O)NC(=O)NC[C@H]2C[C@@H]3C=C[C@@H]2C3)CC1` (relative stereo), the Activity in experiment [3] is listed as 20%. Same read-out and setting: as for `CCCNC(=O)NS(=O)(=O)N1CCC(CCNC(=O)c2cc(C(F)(F)F)nn2C)CC1`, the figure is 11%. For the compound `O=C(NC[C@@H]1C[C@@H]2C=C[C@@H]1C2)NS(=O)(=O)N1CCC(CCNC(=O)c2cnccc2Cl)CC1` (relative stereo), the Activity in experiment [1] came to 12%. For the compound `COc1ncccc1C(=O)NCCC1CCN(S(=O)(=O)NC(=O)NC[C@@H]2C[C@@H]3CC[C@@H]2O3)CC1` (relative stereo), the Activity in experiment [3] is 34%.

Take `CCCn1cc(C(=O)NCCC2CCN(S(=O)(=O)NC(=O)NC[C@@H]3C[C@@H]4C=C[C@@H]3C4)CC2)c(=O)n(CC)c1=O.O` (relative stereo): in experiment [3], the Activity was determined as 19%.

As for `COc1ccc(Cl)cc1C(=O)NCCC1CCN(S(=O)(=O)NC(=O)NC[C@@H]2C[C@@H]3CC[C@@H]2O3)CC1` (relative stereo), the Activity in experiment [3] was 30%. On the same count and under the same terms, as for `Cc1ncccc1C(=O)NCCC1CCN(S(=O)(=O)NC(=O)NC[C@@H]2C[C@@H]3C=C[C@@H]2C3)CC1.O` (relative stereo), the figure is 16%; as for `COc1ccc(Cl)cc1C(=O)NCCC1CCN(S(=O)(=O)NC(=O)NN2CCCCCC2)CC1`, 36%. Regarding `Cc1ncsc1C(=O)NCCC1CCN(S(=O)(=O)NC(=O)NC[C@@H]2C[C@@H]3C=C[C@@H]2C3)CC1` (relative stereo), the values for the Activity in experiment [1] and in experiment [3] were 25% and 11%, respectively. On to `O=C(NC[C@@H]1C[C@@H]2CC[C@@H]1O2)NS(=O)(=O)N1CCC(CCNC(=O)C2Oc3ccccc3O2)CC1` (relative stereo), for which the Activity in experiment [1] is 38%; in experiment [3] it was 15%.

Turning to `O=C(NC1CCCCC1)NS(=O)(=O)N1CCC(CCNC(=O)C(F)(F)F)CC1`, the Activity in experiment [3] worked out at 13%. As for `COc1ccc(Cl)cc1C(=O)NCCC1CCN(S(=O)(=O)NC(=O)NC2CCCCC2)CC1`, the Activity in experiment [2] stood at 39%; in experiment [3], 25%.

With `Cn1cc(C(=O)NCCC2CCN(S(=O)(=O)NC(=O)NC34CC5CC(CC(C5)C3)C4)CC2)c(=O)n(C)c1=O.O`, the Activity in experiment [3] was 27%. Still for that read-out and setting: with `COc1ccc(Cl)cc1C(=O)NCC1CCN(S(=O)(=O)NC(=O)NC[C@@H]2C[C@@H]3C=C[C@@H]2C3)CC1` (relative stereo) the figure was 15%.

As to `O=C(NC1CCCCC1)NS(=O)(=O)N1CCC(CCNC(=O)c2cccc3cccnc23)CC1`, the Activity stood at 29% in experiment [2] and 37% in experiment [3]. With `CCOCCNC(=O)NS(=O)(=O)N1CCC(CCNC(=O)c2cccnc2OC)CC1`, the Activity in experiment [3] was 7%.

With `CSc1ccc(C(F)(F)F)cc1C(=O)NCCC1CCN(S(=O)(=O)NC(=O)NC2CCCCC2)CC1`, the Activity in experiment [1] was determined as 24%. In the case of `COc1ncccc1C(=O)NCCC1CCN(S(=O)(=O)NC(=O)NC23CC4CC(CC(C4)C2)C3)CC1`, the results for the Activity in experiment [2] and in experiment [3] were 12% and 25%, respectively. `CC(=O)NCCC1CCN(S(=O)(=O)NC(=O)NC[C@@H]2C[C@@H]3C=C[C@@H]2C3)CC1` (relative stereo): the values for the Activity in experiment [1] and in experiment [3] were 25% and 18%, respectively. As to `Cn1cc(C(=O)NCCC2CCN(S(=O)(=O)NC(=O)NC3CCCCC3)CC2)c(=O)n(C)c1=O`, in experiment [1], the Activity amounted to 15%. Take `COc1ccc(C(=O)NCCC2CCN(S(=O)(=O)NC(=O)NC[C@@H]3C[C@@H]4C=C[C@@H]3C4)CC2)cn1` (relative stereo): the Activity is reported as 32% in experiment [1] and 11% in experiment [3].

Turning to `COc1ccc2nccc(C(=O)NCCC3CCN(S(=O)(=O)NC(=O)NC[C@@H]4C[C@@H]5C=C[C@@H]4C5)CC3)c2c1` (relative stereo), the Activity in experiment [3] was found to be 10%. On to `Cc1ncccc1C(=O)NCCC1CCN(S(=O)(=O)NC(=O)NC2CCCCC2)CC1`, for which the Activity in experiment [3] is reported as 16%.

Turning to `O=C(NC[C@@H]1C[C@@H]2C=C[C@@H]1C2)NS(=O)(=O)N1CCC(CCNC(=O)c2cccc3c2OCCO3)CC1`, the Activity in experiment [1] turned out to be 40%; in experiment [3], 11%. As to `COc1ncccc1C(=O)NCCC1CCN(S(=O)(=O)NC(=O)NCC2CCCCO2)CC1` (stereo unspecified), in experiment [3], the Activity is recorded as 12%. On the same count and under the same terms, as for `O=C(NC1CCCCC1)NS(=O)(=O)N1CCC(CCNC(=O)C2Oc3ccccc3O2)CC1`, the figure is 8%.

On to `Cc1cccc(C(=O)NCCC2CCN(S(=O)(=O)NC(=O)NC[C@@H]3C[C@@H]4C=C[C@@H]3C4)CC2)n1` (relative stereo), for which, in experiment [3], the Activity is 20%.

For the compound `COc1ccc(Cl)cc1C(=O)NCCC1CCN(S(=O)(=O)NC(=O)NC23CC4CC(CC(C4)C2)C3)CC1`, the Activity in experiment [3] is on record as 29%. The same measure, in the same setting: with `COc1ccncc1C(=O)NCCC1CCN(S(=O)(=O)NC(=O)NC[C@@H]2C[C@@H]3C=C[C@@H]2C3)CC1` (relative stereo) the figure was 14%.
